{
  "source": "ChEMBL document CHEMBL1140733",
  "about": "“Comprehensive study of sansalvamide A derivatives and their structure-activity relationships against drug-resistant colon cancer cell lines” (J Med Chem, 2008)",
  "key": {"[1]": {"system": "HCT-116", "test": "Cytotoxicity against multidrug-resistant human HCT116 cells at 1 uM by thymidine incorporation assay", "assay_type": "functional", "outline": "(§1)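 HCT-116 cells were grown in IMDM and HCT-15 in RPMI 1640, each with L-glutamine, 10% FBS and penicillin-streptomycin, at 3000 cells/well. Compound was applied at 1 µM in 1% DMSO for 72 h total, with 3H-thymidine added for the final 16 h. Percent growth inhibition versus DMSO controls was scintillation-counted, averaging three wells in each of three assays.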"}, "[2]": {"system": "HCT-15", "test": "Cytotoxicity against multidrug-resistant human HCT15 cells at 1 uM by thymidine incorporation assay", "assay_type": "functional", "outline": "as §1"}},
  "note": "Peptide text beside a SMILES is read from it.",
  "data": [
    {"smiles": "CC(C)C[C@@H]1NC(=O)[C@H](Cc2ccccc2)NC(=O)[C@@H](Cc2ccccc2)NC(=O)[C@H](C(C)C)NC(=O)[C@H](CC(C)C)NC1=O", "values": [
      {"measurement": "inhibition at 1 µM", "setting": "[1]", "value": 35, "unit": "%"},
      {"measurement": "inhibition at 1 µM", "setting": "[2]", "value": 14, "unit": "%"}
    ]},
    {"smiles": "CC(C)C[C@@H]1NC(=O)[C@H](C)NC(=O)[C@H](CC(C)C)NC(=O)[C@H](CC(C)C)NC(=O)[C@H](Cc2ccccc2)NC1=O", "note": "(HELM PEPTIDE1{A.L.F.L.L}$PEPTIDE1,PEPTIDE1,1:R1-5:R2$$$V2.0)", "values": [
      {"measurement": "inhibition at 1 µM", "setting": "[1]", "value": 23, "unit": "%"},
      {"measurement": "inhibition at 1 µM", "setting": "[2]", "value": 40, "unit": "%"}
    ]},
    {"smiles": "CC(C)C[C@@H]1NC(=O)[C@H](Cc2ccccc2)NC(=O)[C@H](CC(C)C)NC(=O)[C@H](C(C)C)NC(=O)[C@H](CCCCN)NC1=O", "note": "(HELM PEPTIDE1{F.L.K.V.L}$PEPTIDE1,PEPTIDE1,1:R1-5:R2$$$V2.0)", "values": [
      {"measurement": "inhibition at 1 µM", "setting": "[1]", "value": 23, "unit": "%"},
      {"measurement": "inhibition at 1 µM", "setting": "[2]", "value": 15, "unit": "%"}
    ]},
    {"smiles": "CC(C)C[C@@H]1NC(=O)[C@H](Cc2ccccc2)NC(=O)[C@@H](Cc2ccccc2)N(C)C(=O)[C@H](C(C)C)NC(=O)[C@H](CCCCN)NC1=O", "note": "(HELM PEPTIDE1{F.L.K.V.[CN([C@H](Cc1ccccc1)C(=O)[*:2])[*:1]]}$PEPTIDE1,PEPTIDE1,1:R1-5:R2$$$V2.0)", "values": [
      {"measurement": "inhibition at 1 µM", "setting": "[1]", "value": 30, "unit": "%"},
      {"measurement": "inhibition at 1 µM", "setting": "[2]", "value": 26, "unit": "%"}
    ]},
    {"smiles": "CC(C)C[C@@H]1NC(=O)[C@H](Cc2ccccc2)NC(=O)[C@H](CC(C)C)NC(=O)[C@@H](C(C)C)NC(=O)[C@H](CCCCN)NC1=O", "note": "(HELM PEPTIDE1{F.L.K.[dV].L}$PEPTIDE1,PEPTIDE1,1:R1-5:R2$$$V2.0)", "values": [
      {"measurement": "inhibition at 1 µM", "setting": "[1]", "value": 11, "unit": "%"},
      {"measurement": "inhibition at 1 µM", "setting": "[2]", "value": 18, "unit": "%"}
    ]},
    {"smiles": "CC(C)C[C@@H]1NC(=O)[C@H](Cc2ccccc2)NC(=O)[C@@H](CO)NC(=O)[C@H](C(C)C)NC(=O)[C@H](CC(C)C)NC1=O", "note": "(HELM PEPTIDE1{F.L.L.V.[dS]}$PEPTIDE1,PEPTIDE1,1:R1-5:R2$$$V2.0)", "values": [
      {"measurement": "inhibition at 1 µM", "setting": "[1]", "value": 37, "unit": "%"},
      {"measurement": "inhibition at 1 µM", "setting": "[2]", "value": 3, "unit": "%"}
    ]},
    {"smiles": "CC(C)C[C@@H]1NC(=O)[C@H](Cc2ccccc2)NC(=O)[C@H](CC(C)C)NC(=O)[C@@H](C(C)C)N(C)C(=O)[C@H](CC(C)C)NC1=O", "note": "(HELM PEPTIDE1{F.L.L.[CC(C)[C@H](C(=O)[*:2])N(C)[*:1]].L}$PEPTIDE1,PEPTIDE1,1:R1-5:R2$$$V2.0)", "values": [
      {"measurement": "inhibition at 1 µM", "setting": "[1]", "value": 19, "unit": "%"},
      {"measurement": "inhibition at 1 µM", "setting": "[2]", "value": 21, "unit": "%"}
    ]},
    {"smiles": "CC(C)C[C@@H]1NC(=O)[C@H](Cc2ccccc2)NC(=O)[C@@H](CC(C)C)N(C)C(=O)[C@@H](C(C)C)N(C)C(=O)[C@H](CC(C)C)NC1=O", "note": "(HELM PEPTIDE1{F.L.L.[CC(C)[C@H](C(=O)[*:2])N(C)[*:1]].[CC(C)C[C@H](C(=O)[*:2])N(C)[*:1]]}$PEPTIDE1,PEPTIDE1,1:R1-5:R2$$$V2.0)", "values": [
      {"measurement": "inhibition at 1 µM", "setting": "[1]", "value": 30, "unit": "%"},
      {"measurement": "inhibition at 1 µM", "setting": "[2]", "value": 7, "unit": "%"}
    ]},
    {"smiles": "CC[C@H]1NC(=O)[C@H](CC(C)C)NC(=O)[C@H](CC(C)C)NC(=O)[C@H](Cc2ccccc2)NC(=O)[C@H](CC(C)C)NC1=O", "note": "(HELM PEPTIDE1{F.L.L.[CC[C@@H](N[*:1])C(=O)[*:2]].L}$PEPTIDE1,PEPTIDE1,1:R1-5:R2$$$V2.0)", "values": [
      {"measurement": "inhibition at 1 µM", "setting": "[1]", "value": 17, "unit": "%"},
      {"measurement": "inhibition at 1 µM", "setting": "[2]", "value": 20, "unit": "%"}
    ]},
    {"smiles": "CC(C)C[C@@H]1NC(=O)[C@H](Cc2ccccc2)NC(=O)[C@H](CC(C)C)NC(=O)[C@@H](Cc2ccccc2)NC(=O)[C@H](CC(C)C)NC1=O", "note": "(HELM PEPTIDE1{F.L.L.[dF].L}$PEPTIDE1,PEPTIDE1,1:R1-5:R2$$$V2.0)", "values": [
      {"measurement": "inhibition at 1 µM", "setting": "[1]", "value": 11, "unit": "%"},
      {"measurement": "inhibition at 1 µM", "setting": "[2]", "value": 11, "unit": "%"}
    ]},
    {"smiles": "CC(C)C[C@@H]1NC(=O)[C@H](Cc2ccccc2)NC(=O)[C@H](CC(C)C)NC(=O)[C@@H](CO)NC(=O)[C@H](CC(C)C)NC1=O", "note": "(HELM PEPTIDE1{F.L.L.[dS].L}$PEPTIDE1,PEPTIDE1,1:R1-5:R2$$$V2.0)", "values": [
      {"measurement": "inhibition at 1 µM", "setting": "[1]", "value": 0, "unit": "%"},
      {"measurement": "inhibition at 1 µM", "setting": "[2]", "value": 11, "unit": "%"}
    ]},
    {"smiles": "CC(C)C[C@@H]1NC(=O)[C@H](Cc2ccccc2)NC(=O)[C@@H](CC(C)C)NC(=O)[C@@H](C(C)C)NC(=O)[C@H](CC(C)C)NC1=O", "note": "(HELM PEPTIDE1{F.L.L.[dV].[dL]}$PEPTIDE1,PEPTIDE1,1:R1-5:R2$$$V2.0)", "values": [
      {"measurement": "inhibition at 1 µM", "setting": "[1]", "value": 34, "unit": "%"},
      {"measurement": "inhibition at 1 µM", "setting": "[2]", "value": 17, "unit": "%"}
    ]},
    {"smiles": "CC(C)C[C@@H]1NC(=O)[C@H](Cc2ccccc2)NC(=O)[C@H](CC(C)C)NC(=O)[C@H](C(C)C)N(C)C(=O)[C@H](CC(C)C)NC1=O", "note": "(HELM PEPTIDE1{F.L.L.[meV].L}$PEPTIDE1,PEPTIDE1,1:R1-5:R2$$$V2.0)", "values": [
      {"measurement": "inhibition at 1 µM", "setting": "[1]", "value": 6, "unit": "%"},
      {"measurement": "inhibition at 1 µM", "setting": "[2]", "value": 23, "unit": "%"}
    ]},
    {"smiles": "CC(C)C[C@@H]1NC(=O)[C@H](Cc2ccccc2)NC(=O)[C@H](CC(C)C)N(C)C(=O)[C@H](C(C)C)N(C)C(=O)[C@H](CC(C)C)NC1=O", "note": "(HELM PEPTIDE1{F.L.L.[meV].[meL]}$PEPTIDE1,PEPTIDE1,1:R1-5:R2$$$V2.0)", "values": [
      {"measurement": "inhibition at 1 µM", "setting": "[1]", "value": 10, "unit": "%"},
      {"measurement": "inhibition at 1 µM", "setting": "[2]", "value": 0, "unit": "%"}
    ]},
    {"smiles": "CC(C)C[C@@H]1NC(=O)[C@H](Cc2ccccc2)NC(=O)[C@H](CC(C)C)NC(=O)[C@H](C(C)C)NC(=O)[C@@H](CC(C)C)NC1=O", "note": "(HELM PEPTIDE1{F.L.[dL].V.L}$PEPTIDE1,PEPTIDE1,1:R1-5:R2$$$V2.0)", "values": [
      {"measurement": "inhibition at 1 µM", "setting": "[1]", "value": 0, "unit": "%"},
      {"measurement": "inhibition at 1 µM", "setting": "[2]", "value": 15, "unit": "%"}
    ]}
  ]
}
